Measurements published in ChEMBL document CHEMBL3297718, “Ultrasound-assisted one-pot four-component synthesis of novel 2-amino-3-cyanopyridine derivatives bearing 5-imidazopyrazole scaffold and their biological broadcast” (Eur J Med Chem, 2014).
≈ marks a conversion by molar mass, not a printed value.

What was measured:
Streptococcus pneumoniae = assay: Antimicrobial activity against Streptococcus pneumoniae MTCC 1936 by broth microdilution method; assay type: functional
Bacillus subtilis = assay: Antimicrobial activity against Bacillus subtilis MTCC 441 by broth microdilution method; assay type: functional
Procedure, shortened: (§1)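 Broth microdilution following NCCLS. Compounds were diluted in 2% DMSO in water. Fungi were grown in Sabouraud dextrose broth. Inoculum was set to 10⁸ CFU mL⁻¹ by turbidity. A primary serial-dilution screen was followed by a secondary set of lower dilutions for primary actives. Tubes were incubated at 37 °C, with growth noted at 24 and 48 h. MIC was the highest dilution preventing turbidity after spot subculture.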

Clostridium tetani = assay: Antimicrobial activity against Clostridium tetani MTCC 449 by broth microdilution method; assay type: functional
Escherichia coli = assay: Antimicrobial activity against Escherichia coli MTCC 443 by broth microdilution method; assay type: functional; procedure, shortened: as §1
Salmonella typhi = assay: Antimicrobial activity against Salmonella typhi MTCC 98 by broth microdilution method; assay type: functional, Salmonella enterica subsp. enterica serovar Typhi; settings: Salmonella enterica
Vibrio cholerae = assay: Antimicrobial activity against Vibrio cholerae MTCC 3906 by broth microdilution method; assay type: functional
Candida albicans = assay: Antimicrobial activity against Candida albicans MTCC 227 by broth microdilution method; assay type: functional; procedure, shortened: as §1
Aspergillus fumigatus = assay: Antimicrobial activity against Aspergillus fumigatus MTCC 3008 by broth microdilution method; assay type: functional; procedure, shortened: as §1
[1] = tested on: Mycobacterium tuberculosis; assay: Antitubercular activity against Mycobacterium tuberculosis H37Rv at 250 ug/ml; assay type: functional
[2] = tested on: Mycobacterium tuberculosis; assay: Antitubercular activity against Mycobacterium tuberculosis H37Rv; assay type: functional
Procedure, shortened: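 M. tuberculosis H37Rv was grown on Lowenstein–Jensen medium with compound at a single concentration of 250, and compared against control tubes of medium alone with the organism. Results are given as % inhibition, and the concentration giving complete inhibition of colonies was taken as the active concentration.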

[3] = Antioxidant activity assessed as ferric ion reducing activity using fe3+-TPTZ at 200 mg/ml measured as ascorbic acid per 100 g sample by FRAP assay; assay type: physicochemical
Procedure, shortened: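 FRAP assay, modified Benzie–Strain. Reagent combined TPTZ in 40 mM HCl, aqueous FeCl₃·6H₂O and acetate buffer at pH 3.6. Sample solution was mixed with 3 mL reagent and incubated 25 min at 37 °C. Fe(II)–TPTZ absorbance was read at 593 nm against an ascorbic acid standard. Results are given as ascorbic equivalents, mmol/100 g compound.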

Row | SMILES | MIC (Streptococcus pneumoniae) | MIC (Bacillus subtilis) | MIC (Clostridium tetani) | MIC (Escherichia coli) | MIC (Salmonella typhi) | MIC (Vibrio cholerae) | MIC (Candida albicans) | MIC (Aspergillus fumigatus) | inhibition at 250 µg/mL [1] | MIC [2] | Activity [3]
1 | COc1ccc(-c2cc(-c3c(C)nn(-c4ccccc4)c3-n3ccnc3)c(C#N)c(N)n2)cc1 | 125 µg/mL (≈ 279 µM) | 100 µg/mL (≈ 223 µM) | 200 µg/mL (≈ 447 µM) | 125 µg/mL (≈ 279 µM) | 200 µg/mL (≈ 447 µM) | 200 µg/mL (≈ 447 µM) | > 1000 µg/mL | 1000 µg/mL (≈ 2230 µM) | 94% | 62.5 µg/mL (≈ 140 µM) | 400.22 mmol
2 | COc1ccc(-c2cc(-c3c(C)nn(-c4ccccc4)c3-n3cnc(C)c3)c(C#N)c(N)n2)cc1 | 100 µg/mL (≈ 217 µM) | 250 µg/mL (≈ 542 µM) | 250 µg/mL (≈ 542 µM) | 125 µg/mL (≈ 271 µM) | 250 µg/mL (≈ 542 µM) | 62.5 µg/mL (≈ 135 µM) | 500 µg/mL (≈ 1080 µM) | 1000 µg/mL (≈ 2170 µM) | 56% | – | 178.82 mmol
3 | Cc1nn(-c2ccccc2)c(-n2ccnc2)c1-c1cc(-c2ccco2)nc(N)c1C#N | 100 µg/mL (≈ 245 µM) | 100 µg/mL (≈ 245 µM) | 150 µg/mL (≈ 368 µM) | 250 µg/mL (≈ 614 µM) | 100 µg/mL (≈ 245 µM) | 100 µg/mL (≈ 245 µM) | 500 µg/mL (≈ 1230 µM) | > 1000 µg/mL | 96% | 25 µg/mL (≈ 61.4 µM) | 456.32 mmol
4 | Cc1cn(-c2c(-c3cc(-c4ccco4)nc(N)c3C#N)c(C)nn2-c2ccccc2)cn1 | 250 µg/mL (≈ 593 µM) | 500 µg/mL (≈ 1190 µM) | 500 µg/mL (≈ 1190 µM) | 250 µg/mL (≈ 593 µM) | 200 µg/mL (≈ 475 µM) | 200 µg/mL (≈ 475 µM) | > 1000 µg/mL | > 1000 µg/mL | 92% | 100 µg/mL (≈ 237 µM) | 397.24 mmol
5 | Cc1nn(-c2ccccc2)c(-n2ccnc2)c1-c1cc(-c2cccs2)nc(N)c1C#N | 100 µg/mL (≈ 236 µM) | 200 µg/mL (≈ 472 µM) | 200 µg/mL (≈ 472 µM) | 500 µg/mL (≈ 1180 µM) | 500 µg/mL (≈ 1180 µM) | 62.5 µg/mL (≈ 148 µM) | > 1000 µg/mL | 500 µg/mL (≈ 1180 µM) | 41% | – | 205.48 mmol
6 | Cc1cn(-c2c(-c3cc(-c4cccs4)nc(N)c3C#N)c(C)nn2-c2ccccc2)cn1 | 100 µg/mL (≈ 229 µM) | 500 µg/mL (≈ 1140 µM) | 500 µg/mL (≈ 1140 µM) | 250 µg/mL (≈ 571 µM) | 250 µg/mL (≈ 571 µM) | 100 µg/mL (≈ 229 µM) | > 1000 µg/mL | > 1000 µg/mL | 23% | – | 422.3 mmol
7 | Cc1nn(-c2ccccc2)c(-n2ccnc2)c1-c1cc(-c2cc3ccccc3oc2=O)nc(N)c1C#N | 100 µg/mL (≈ 206 µM) | 500 µg/mL (≈ 1030 µM) | – | 200 µg/mL (≈ 412 µM) | – | – | 500 µg/mL (≈ 1030 µM) | 1000 µg/mL (≈ 2060 µM) | – | – | 401.22 mmol
8 | Cc1cn(-c2c(-c3cc(-c4cc5ccccc5oc4=O)nc(N)c3C#N)c(C)nn2-c2ccccc2)cn1 | 100 µg/mL (≈ 200 µM) | 200 µg/mL (≈ 400 µM) | – | 250 µg/mL (≈ 500 µM) | – | – | 250 µg/mL (≈ 500 µM) | 500 µg/mL (≈ 1000 µM) | – | – | 433.44 mmol
9 | Cc1cn(-c2c(-c3cc(-c4ccc5c(c4)OC(C)(C)O5)nc(N)c3C#N)c(C)nn2-c2ccccc2)cn1 | 500 µg/mL (≈ 993 µM) | 250 µg/mL (≈ 496 µM) | 500 µg/mL (≈ 993 µM) | 125 µg/mL (≈ 248 µM) | 62.5 µg/mL (≈ 124 µM) | 500 µg/mL (≈ 993 µM) | 1000 µg/mL (≈ 1990 µM) | 1000 µg/mL (≈ 1990 µM) | 78% | – | 384.91 mmol
10 | CC1(C)S[C@@H]2[C@H](NC(=O)[C@H](N)c3ccccc3)C(=O)N2[C@H]1C(=O)O [AMPICILLIN] | 100 µg/mL (≈ 286 µM) | 250 µg/mL (≈ 715 µM) | 250 µg/mL (≈ 715 µM) | 100 µg/mL (≈ 286 µM) | 100 µg/mL (≈ 286 µM) | 100 µg/mL (≈ 286 µM) | – | – | – | – | –
11 | COC1=CC(=O)C[C@@H](C)[C@]12Oc1c(Cl)c(OC)cc(OC)c1C2=O [GRISEOFULVIN] | – | – | – | – | – | – | 500 µg/mL (≈ 1420 µM) | 100 µg/mL (≈ 283 µM) | – | – | –
12 | NNC(=O)c1ccncc1 [ISONIAZID] | – | – | – | – | – | – | – | – | – | 0.2 µg/mL (≈ 1.46 µM) | –
13 | CO[C@H]1/C=C/O[C@@]2(C)Oc3c(C)c(O)c4c(O)c(c(/C=N/N5CCN(C)CC5)c(O)c4c3C2=O)NC(=O)/C(C)=C\C=C\[C@H](C)[C@H](O)[C@@H](C)[C@@H](O)[C@@H](C)[C@H](OC(C)=O)[C@@H]1C [RIFAMPIN] | – | – | – | – | – | – | – | – | 98% | 0.15 µg/mL (≈ 0.182 µM) | –
